The target of assay [1] is Matrix metalloproteinase-9 (Bos taurus, UniProt P52176). As to the kind of experiment: Inhibition of bovine arterial endothelial cell MMP9.
For assay [2], the target named is Vascular endothelial growth factor receptor 1 (Homo sapiens, UniProt P17948). Description: Inhibition of Flt1 expressed in mouse NIH3T3 cells by autoradiography.
Assay [3] concerns the target Epidermal growth factor receptor (Homo sapiens, UniProt P00533). As to the kind of experiment: Inhibition of human A431 cell EGFRK assessed as 32P phosphorylation by scintillation counter. An outline of the steps:
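Solubilized A431 cell lysate, debris removed, incubated with or without EGF for 30 min at 25 °C. Reaction started with [γ-³²P]ATP, 10 min at 0 °C. After stopping and washing, receptor phosphorylation measured as ³²P by scintillation counting.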

In assay [4] the target is 72 kDa type IV collagenase (Homo sapiens, UniProt P08253). Description: Inhibition of human bowes melanoma cell MMP2.

The structures appear in SMILES notation.

Sequence of Matrix metalloproteinase-9 (P52176 whole entry): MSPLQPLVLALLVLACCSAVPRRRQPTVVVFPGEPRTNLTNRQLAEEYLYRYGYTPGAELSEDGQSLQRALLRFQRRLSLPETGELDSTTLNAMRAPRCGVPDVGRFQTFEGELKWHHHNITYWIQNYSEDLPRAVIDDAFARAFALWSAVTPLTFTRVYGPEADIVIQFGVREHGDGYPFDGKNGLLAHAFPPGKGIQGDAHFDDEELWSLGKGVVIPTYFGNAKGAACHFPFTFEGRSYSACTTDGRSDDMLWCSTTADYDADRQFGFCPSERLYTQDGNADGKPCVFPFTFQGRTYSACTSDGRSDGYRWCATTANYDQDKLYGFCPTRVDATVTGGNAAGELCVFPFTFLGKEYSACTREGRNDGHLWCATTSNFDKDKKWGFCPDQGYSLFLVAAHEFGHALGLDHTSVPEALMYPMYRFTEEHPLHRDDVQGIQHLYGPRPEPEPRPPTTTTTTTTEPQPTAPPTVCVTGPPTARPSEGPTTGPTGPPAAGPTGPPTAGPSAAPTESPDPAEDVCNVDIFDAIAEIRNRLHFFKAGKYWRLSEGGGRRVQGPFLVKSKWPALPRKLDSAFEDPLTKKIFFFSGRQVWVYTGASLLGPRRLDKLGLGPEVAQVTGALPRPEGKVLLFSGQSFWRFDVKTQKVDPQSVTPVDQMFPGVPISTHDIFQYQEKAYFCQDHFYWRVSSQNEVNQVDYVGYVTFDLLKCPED
Sequence of 72 kDa type IV collagenase (P08253 whole entry): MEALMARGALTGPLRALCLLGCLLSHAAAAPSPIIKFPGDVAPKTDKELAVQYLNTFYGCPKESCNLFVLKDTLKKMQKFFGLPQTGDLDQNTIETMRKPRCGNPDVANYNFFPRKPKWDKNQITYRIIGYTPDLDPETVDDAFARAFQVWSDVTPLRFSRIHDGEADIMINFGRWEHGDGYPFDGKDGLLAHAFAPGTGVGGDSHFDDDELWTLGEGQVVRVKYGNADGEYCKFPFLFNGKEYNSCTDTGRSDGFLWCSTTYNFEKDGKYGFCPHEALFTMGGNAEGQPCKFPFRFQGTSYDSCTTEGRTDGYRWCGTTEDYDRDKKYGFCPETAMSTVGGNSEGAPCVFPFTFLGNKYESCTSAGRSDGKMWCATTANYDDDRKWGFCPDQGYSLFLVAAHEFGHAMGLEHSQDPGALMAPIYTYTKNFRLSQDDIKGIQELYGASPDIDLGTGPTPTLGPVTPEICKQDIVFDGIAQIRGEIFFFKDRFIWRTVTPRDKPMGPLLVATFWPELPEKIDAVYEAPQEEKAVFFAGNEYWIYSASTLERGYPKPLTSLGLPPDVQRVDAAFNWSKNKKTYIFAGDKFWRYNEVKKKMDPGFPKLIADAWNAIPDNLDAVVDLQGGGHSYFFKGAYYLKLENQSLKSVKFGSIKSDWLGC
Sequence of Vascular endothelial growth factor receptor 1 (P17948 whole entry): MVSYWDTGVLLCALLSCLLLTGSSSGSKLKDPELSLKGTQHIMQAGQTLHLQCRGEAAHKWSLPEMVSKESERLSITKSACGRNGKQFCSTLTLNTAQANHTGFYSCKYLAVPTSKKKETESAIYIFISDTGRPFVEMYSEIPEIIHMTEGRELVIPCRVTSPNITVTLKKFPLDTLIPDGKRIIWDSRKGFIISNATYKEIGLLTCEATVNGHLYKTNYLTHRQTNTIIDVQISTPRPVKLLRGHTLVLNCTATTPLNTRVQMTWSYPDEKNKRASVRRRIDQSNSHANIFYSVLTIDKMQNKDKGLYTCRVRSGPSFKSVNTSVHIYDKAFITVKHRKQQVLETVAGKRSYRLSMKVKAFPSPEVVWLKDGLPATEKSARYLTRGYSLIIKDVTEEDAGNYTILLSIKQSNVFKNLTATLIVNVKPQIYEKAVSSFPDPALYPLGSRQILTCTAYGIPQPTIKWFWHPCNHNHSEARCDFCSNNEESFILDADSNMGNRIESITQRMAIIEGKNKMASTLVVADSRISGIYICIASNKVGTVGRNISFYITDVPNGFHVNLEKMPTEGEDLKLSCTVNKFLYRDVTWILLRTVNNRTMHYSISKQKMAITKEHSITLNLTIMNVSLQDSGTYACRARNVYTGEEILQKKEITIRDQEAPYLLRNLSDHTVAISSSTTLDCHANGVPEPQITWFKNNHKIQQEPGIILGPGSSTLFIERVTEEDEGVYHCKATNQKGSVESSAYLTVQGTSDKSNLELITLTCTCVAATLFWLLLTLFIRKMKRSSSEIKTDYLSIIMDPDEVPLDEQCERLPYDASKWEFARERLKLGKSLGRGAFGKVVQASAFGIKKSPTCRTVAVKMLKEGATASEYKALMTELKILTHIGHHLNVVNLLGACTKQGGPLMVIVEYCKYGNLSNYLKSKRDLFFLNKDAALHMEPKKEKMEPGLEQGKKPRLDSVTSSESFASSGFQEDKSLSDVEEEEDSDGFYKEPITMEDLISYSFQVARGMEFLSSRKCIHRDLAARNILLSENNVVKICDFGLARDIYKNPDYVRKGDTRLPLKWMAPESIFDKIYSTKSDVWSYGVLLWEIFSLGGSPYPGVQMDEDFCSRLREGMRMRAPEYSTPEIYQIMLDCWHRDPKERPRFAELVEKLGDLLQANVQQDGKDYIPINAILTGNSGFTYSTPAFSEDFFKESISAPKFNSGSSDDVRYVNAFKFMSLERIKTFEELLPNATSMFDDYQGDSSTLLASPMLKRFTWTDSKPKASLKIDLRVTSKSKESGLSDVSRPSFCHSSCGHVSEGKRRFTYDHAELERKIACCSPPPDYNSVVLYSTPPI
Sequence of Epidermal growth factor receptor (P00533 whole entry): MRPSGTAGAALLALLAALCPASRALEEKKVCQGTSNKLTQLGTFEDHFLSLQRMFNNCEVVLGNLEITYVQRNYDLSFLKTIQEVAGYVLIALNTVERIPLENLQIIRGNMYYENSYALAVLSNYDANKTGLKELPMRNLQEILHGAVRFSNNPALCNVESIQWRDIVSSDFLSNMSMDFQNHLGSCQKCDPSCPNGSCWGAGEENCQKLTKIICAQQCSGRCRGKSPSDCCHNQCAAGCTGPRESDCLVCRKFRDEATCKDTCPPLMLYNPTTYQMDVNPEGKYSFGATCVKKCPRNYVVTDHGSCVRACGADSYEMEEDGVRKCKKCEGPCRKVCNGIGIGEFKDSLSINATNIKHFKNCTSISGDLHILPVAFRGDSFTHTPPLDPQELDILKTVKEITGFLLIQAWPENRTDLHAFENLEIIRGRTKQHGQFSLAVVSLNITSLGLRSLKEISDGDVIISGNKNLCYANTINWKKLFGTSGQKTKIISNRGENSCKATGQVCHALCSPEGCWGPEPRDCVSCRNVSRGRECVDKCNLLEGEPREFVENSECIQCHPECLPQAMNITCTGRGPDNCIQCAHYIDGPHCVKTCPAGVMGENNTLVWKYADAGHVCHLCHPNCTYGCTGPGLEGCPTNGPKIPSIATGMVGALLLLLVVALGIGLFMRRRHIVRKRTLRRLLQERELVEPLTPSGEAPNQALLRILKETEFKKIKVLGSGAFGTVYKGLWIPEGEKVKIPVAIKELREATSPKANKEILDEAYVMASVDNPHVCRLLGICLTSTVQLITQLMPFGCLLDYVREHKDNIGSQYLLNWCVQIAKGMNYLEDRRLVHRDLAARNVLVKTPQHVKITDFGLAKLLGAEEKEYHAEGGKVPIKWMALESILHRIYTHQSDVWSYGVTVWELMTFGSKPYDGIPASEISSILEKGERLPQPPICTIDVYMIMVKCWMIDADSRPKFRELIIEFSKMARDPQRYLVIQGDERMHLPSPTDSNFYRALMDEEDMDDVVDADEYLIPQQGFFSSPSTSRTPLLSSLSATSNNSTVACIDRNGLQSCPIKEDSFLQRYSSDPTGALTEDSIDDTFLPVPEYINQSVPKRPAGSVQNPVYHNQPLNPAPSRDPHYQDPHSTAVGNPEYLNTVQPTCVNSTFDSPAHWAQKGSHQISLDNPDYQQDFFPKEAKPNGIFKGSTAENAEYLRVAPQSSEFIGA

For the molecule `CC(C)(C)c1ccc(OC[C@@H](Cn2ccnc2[N+](=O)[O-])OC(=O)c2ccc(NC=C3C(=O)C=CC3=O)cc2)cc1` [TX-2036], the IC50 (as a rule, the midpoint of a concentration-inhibition curve) in assay [1] stood at 67 µM; in assay [2], 18.4 µM; in assay [3], 1.8 µM.

On to `COC[C@H](Cn1ccnc1[N+](=O)[O-])OC(=O)c1ccc(NC=C2C(=O)C=CC2=O)cc1` [TX-2044], for which, in assay [3], the IC50 amounted to 23 µM.

With `CC(C)(C)c1ccc(OC[C@H](Cn2ccnc2[N+](=O)[O-])OC(=O)c2ccc(NC=C3C(=O)C=CC3=O)cc2)cc1` [TX-2037], the IC50 in assay [1] stood at 103 µM; in assay [4] it was 183 µM; in assay [2], 184 µM; in assay [3], 18.4 µM.

On to `COC[C@@H](Cn1ccnc1[N+](=O)[O-])OC(=O)c1ccc(NC=C2C(=O)C=CC2=O)cc1`, for which the IC50 turned out to be 53 µM in assay [1], 24 µM in assay [4] and 23.4 µM in assay [2].

Turning to `COC[C@@H](Cn1ccnc1[N+](=O)[O-])OC(=O)c1ccc(NC(=O)C(F)(F)F)cc1` [TX-2045], the IC50 in assay [1] and in assay [4] was > 240 µM throughout.

Consider `COC[C@H](Cn1ccnc1[N+](=O)[O-])OC(=O)c1ccc(NC(=O)C(F)(F)F)cc1` [TX-2046], for which the IC50 in assay [1] and in assay [4] was > 240 µM throughout.

Values taken from BindingDB's records for doi:10.1016/j.bmc.2008.04.041 (The University of Tokushima, 2008).
